Assay results taken from ChEMBL document CHEMBL1177705, “Synthesis and biological characterization of the histone deacetylase inhibitor largazole and C7- modified analogues” (J Med Chem, 2010).
pIC50: −log10 of the molar value. The source made the active and inactive calls. The calls are words filed in the database; no cut-off is given here.

Legend:
NB-4 [1] = assay: Cell cycle arrest in human NB4 cells assessed as increase in accumulation at pre-G1 phase at 5 uM after 24 hrs by FACS analysis; type: functional, cell-based
How it was run: (§1)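 NB4 acute promyelocytic leukemia cells grown in RPMI 1640 with heat-inactivated FBS, glutamine, antibiotics, 37 °C, 5% CO2. Compounds given from DMSO. They were kept 30 min in the dark, then DNA content was read by flow cytometry with the pre-G1 fraction scored. Run in triplicate.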

Tubulin (Homo sapiens) = Tubulin (Homo sapiens) (UniProt P68371+Q9H4B7+P0DPH7+P68366+Q13509+Q71U36+P04350+Q3ZCM7+P07437+P68363+Q9BQE3+Q6PEY2+Q13885+Q9BVA1+Q9BUF5); assay: Inhibition of HDAC in human NB4 cells assessed as increase in acetylate tubulin level at 5 uM after 24 hrs by Western blot analysis; type: cell-based; conditions: NB-4
How it was run: (§2)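 NB4 cells treated with compounds from DMSO, harvested and PBS-washed. Lysis was 15 min at 4 °C in 50 mM Tris-HCl pH 7.4, 150 mM NaCl, 1% NP40, 10 mM NaF, 1 mM PMSF and protease inhibitors, then spun 30 min at 4 °C. Protein was measured by Bradford and lysates immunoblotted, with ERK1 as loading control.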

NB-4 [2] = assay: Induction of p21WAF1/CIP1 expression in human NB4 cells at 5 uM after 24 hrs by Western blot analysis; type: functional, cell-based; how it was run: as §2
NB-4 [3] = assay: Cell cycle arrest in human NB4 cells assessed as increase in accumulation at pre-G1 phase at 1 uM after 24 hrs by FACS analysis; type: functional, cell-based; how it was run: as §1
Histone deacetylase 4 = Histone deacetylase 4 (Homo sapiens, UniProt P56524); assay: Inhibition of human recombinant HDAC4 after 15 mins by fluorimetric assay
Chain of Histone deacetylase 4 (P56524 whole entry): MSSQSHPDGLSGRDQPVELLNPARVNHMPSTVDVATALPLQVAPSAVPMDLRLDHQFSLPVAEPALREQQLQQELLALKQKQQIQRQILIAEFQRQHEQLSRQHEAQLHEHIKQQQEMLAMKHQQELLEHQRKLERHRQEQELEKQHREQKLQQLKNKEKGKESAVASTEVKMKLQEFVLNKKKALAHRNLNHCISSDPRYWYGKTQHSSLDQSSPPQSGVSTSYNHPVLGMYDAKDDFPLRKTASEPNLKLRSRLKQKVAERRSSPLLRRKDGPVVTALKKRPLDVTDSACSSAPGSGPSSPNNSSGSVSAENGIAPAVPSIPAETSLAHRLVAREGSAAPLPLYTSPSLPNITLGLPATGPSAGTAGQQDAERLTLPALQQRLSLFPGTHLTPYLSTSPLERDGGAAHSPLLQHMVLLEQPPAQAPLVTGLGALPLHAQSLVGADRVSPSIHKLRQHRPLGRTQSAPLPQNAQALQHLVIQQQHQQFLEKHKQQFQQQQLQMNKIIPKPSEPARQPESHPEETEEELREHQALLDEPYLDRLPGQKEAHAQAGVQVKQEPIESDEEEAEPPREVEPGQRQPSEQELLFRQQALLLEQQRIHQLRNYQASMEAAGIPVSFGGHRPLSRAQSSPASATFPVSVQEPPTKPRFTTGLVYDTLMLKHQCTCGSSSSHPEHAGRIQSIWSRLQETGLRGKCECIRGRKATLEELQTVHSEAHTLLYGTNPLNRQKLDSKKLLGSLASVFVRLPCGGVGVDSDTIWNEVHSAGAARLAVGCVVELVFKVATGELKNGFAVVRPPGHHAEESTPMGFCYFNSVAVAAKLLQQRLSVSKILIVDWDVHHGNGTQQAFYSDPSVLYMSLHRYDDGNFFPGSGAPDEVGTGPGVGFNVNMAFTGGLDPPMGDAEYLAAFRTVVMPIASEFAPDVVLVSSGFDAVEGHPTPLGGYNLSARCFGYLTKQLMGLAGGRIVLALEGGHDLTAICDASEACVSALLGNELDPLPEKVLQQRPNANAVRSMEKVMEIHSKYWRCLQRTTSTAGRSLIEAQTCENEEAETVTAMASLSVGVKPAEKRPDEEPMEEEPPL

Histone deacetylase 1 [4] = biological target: T1, Histone deacetylase 1 (Homo sapiens, UniProt Q13547); assay: Ratio of compound IC50 to largazole IC50 for human recombinant HDAC1
T1 sequence (Q13547 whole entry): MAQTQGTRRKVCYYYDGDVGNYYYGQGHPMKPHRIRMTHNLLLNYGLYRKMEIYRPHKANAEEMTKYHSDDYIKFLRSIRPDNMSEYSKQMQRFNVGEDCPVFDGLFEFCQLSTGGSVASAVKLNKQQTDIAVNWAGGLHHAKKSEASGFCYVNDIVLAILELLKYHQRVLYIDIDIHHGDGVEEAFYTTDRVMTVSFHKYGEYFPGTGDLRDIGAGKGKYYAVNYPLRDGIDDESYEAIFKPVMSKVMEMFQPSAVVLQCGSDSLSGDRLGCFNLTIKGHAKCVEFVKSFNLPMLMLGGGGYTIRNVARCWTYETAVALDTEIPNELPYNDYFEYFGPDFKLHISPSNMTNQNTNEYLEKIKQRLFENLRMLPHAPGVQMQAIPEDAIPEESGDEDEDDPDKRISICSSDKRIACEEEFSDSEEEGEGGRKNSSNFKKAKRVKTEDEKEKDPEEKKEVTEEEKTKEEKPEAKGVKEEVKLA
How it was run: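 Enzyme was preincubated with compound 15 min at 37 °C, then 50 μM specific fluorogenic substrate was added. Reaction ran 1 h at 37 °C with gentle shaking, read by fluorescence; IC50 derived.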

NB-4 [5] = assay: Effect on differentiation of human NB4 cells assessed as induction of CD11c expression at 5 uM after 48 hrs by propidium iodide staining-base FACS analysis; type: functional
How it was run: (§3)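 NB4 cells in RPMI 1640/FBS at 37 °C, 5% CO2, treated with compounds from DMSO. 2.5 × 10^5 cells were pelleted and PBS-washed, then stained 30 min at 4 °C in the dark with PE-anti-CD11c, with PE-IgG as isotype background control. Cells were resuspended in PBS with 0.25 μg/mL PI and analysed by flow cytometry, excluding PI-positive cells. Run in triplicate.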

NB-4 [6] = assay: Effect on differentiation of human NB4 cells assessed as induction of CD11c expression at 5 uM after 24 hrs by propidium iodide staining-base FACS analysis; type: functional; how it was run: as §3
[7] = biological target: Histone deacetylase (Homo sapiens) (UniProt Q13547+O15379+Q9UBN7+Q92769+Q9UQL6+Q8WUI4+Q9BY41+Q96DB2+P56524+Q9UKV0+Q969S8); conditions: NB-4, at 5 µM
Histone deacetylase 1 [8] = biological target: T1, Histone deacetylase 1; assay: Inhibition of human recombinant HDAC1 after 15 mins by fluorimetric assay
NB-4 [9] = assay: Cell cycle arrest in human NB4 cells assessed as mild increase in accumulation at pre-G1 phase at 5 uM after 48 hrs by FACS analysis; type: functional, cell-based; how it was run: as §1
Histone deacetylase 1 [10] = biological target: T1, Histone deacetylase 1; assay: Ratio of largazole IC50 to compound IC50 for human recombinant HDAC1

Compound | increase in acetylated tubulin (active/not active) (Tubulin (Homo sapiens)) | pIC50 (Histone deacetylase 4) | Ratio IC50 (Histone deacetylase 1 [4]) | inhibition [7] | pIC50 (Histone deacetylase 1 [8]) | Ratio IC50 (Histone deacetylase 1 [10]) | Activity (NB-4 [1]) | Activity (NB-4 [2]) | Activity (NB-4 [3]) | Activity (NB-4 [5]) [%] | Activity (NB-4 [6]) [%] | Activity (NB-4 [9])
O=C(CCCCCCC(=O)Nc1ccccc1)NO | Active | – | – | – | – | – | Active | Active | – | – | – | –
CCCCCCCC(=O)SCC/C=C/[C@@H]1CC(=O)NCc2nc(cs2)C2=N[C@@](C)(CS2)C(=O)N[C@@H](C(C)C)C(=O)O1 [LARGAZOLE] | Active | 5.52 | – | Active | 7.94 | – | Active | Active | Active | 5 | 5 | –
Nc1ccccc1NC(=O)c1ccc(CNC(=O)OCc2cccnc2)cc1 | – | – | – | – | – | – | Active | Active | – | – | – | –
CC1=C(/C=C/C(C)=C/C=C/C(C)=C/C(=O)O)C(C)(C)CCC1 | – | – | – | – | – | – | – | – | Active | – | – | –

The next lines start with results.

increase in acetylated tubulin (active/not active) (Tubulin (Homo sapiens)) | pIC50 (Histone deacetylase 4) | Ratio IC50 (Histone deacetylase 1 [4]) | inhibition [7] | pIC50 (Histone deacetylase 1 [8]) | Ratio IC50 (Histone deacetylase 1 [10]) | Compound | Activity (NB-4 [1]) | Activity (NB-4 [2]) | Activity (NB-4 [3]) | Activity (NB-4 [5]) [%] | Activity (NB-4 [6]) [%] | Activity (NB-4 [9])
Active | 5.31 | 10 | Active | 6.79 | – | CCCCCCCC(=O)SCC/C=C/[C@@H]1CC(=O)NCc2nc(cs2)C2=N[C@@](CC)(CS2)C(=O)N[C@@H](C(C)C)C(=O)O1 | Active | Active | Active | 5 | 5 | –
Active | 5.52 | – | Active | 8.35 | – | CCCCCCCC(=O)SCC/C=C/[C@@H]1CC(=O)NCc2nc(cs2)C2=N[C@@](Cc3ccccc3)(CS2)C(=O)N[C@@H](C(C)C)C(=O)O1 | Active | Active | Active | 5 | 5 | –
Active | 5.12 | – | Active | 7.86 | – | CCCCCCCC(=O)SCC/C=C/[C@@H]1CC(=O)NCc2nc(cs2)C2=N[C@@H](CS2)C(=O)N[C@@H](C(C)C)C(=O)O1 | Active | Active | Active | 5 | 5 | –
inactive | 5.52 | – | Active | 8.33 | 2 | CCCCCCCC(=O)SCC/C=C/[C@@H]1CC(=O)NCc2nc(cs2)-c2nc(cs2)C(=O)N[C@@H](C(C)C)C(=O)O1 | inactive | – | – | 5 | 5 | Active
